Data taken from the EternaBench riboswitch data.

Tested on: MS2 coat protein
Assay: apparent Kd, MS2 coat protein; higher = weaker binding; RNA-MaP array; FMN 200 µM where present
How it was run: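 Designs on Illumina sequencing-chip clusters, transcribed by stalled E. coli RNA polymerase, were exposed to SNAP-549-labelled MS2 coat protein in doubling steps from 0.7 or 1.5 nM up to 3 µM, without and then with constant ligand. The buffer held 100 mM Tris-HCl pH 7.5, 80 mM KCl, 4 mM MgCl2, BSA, DTT, yeast tRNA and Tween-20. Apparent Kd values are medians of filtered per-cluster binding-curve fits to green signal normalised to red-channel RNA signal and control-cluster median Fmax.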

[1] = designed as: OFF switch for flavin mononucleotide, no ligand
[2] = ligand present: flavin mononucleotide, designed as: OFF switch for flavin mononucleotide
[3] = designed as: ON switch for flavin mononucleotide, no ligand
[4] = ligand present: flavin mononucleotide, designed as: ON switch for flavin mononucleotide

UAUAUACAUGAGGAUCACCCAUGUGAGGAUAUGCUUUAUUAUUAUUAUUAUUAUUAUUGCAGAAGGUACAUUAU
apparent Kd [1]: 28.9 nM | apparent Kd [2]: 28.8 nM

UAUAUAUAGGCAGGAUAUACAUGAAUAUAUAUAAUAUAGUAUGAUGUAACAUGAGGAUCACCCAUGUAGAAGGGCCAAUAUAUA
apparent Kd [1]: 36.2 nM | apparent Kd [2]: 83.9 nM

UAUAUAUAGGCAGGAUAUACAUGUAUAUAUAAUAUAUUAUAUAAUAUAACAUGAGGAUCACCCAUGUAGAAGGGCCAUAAUAUA
apparent Kd [1]: 58.4 nM | apparent Kd [2]: 83.7 nM

UAUAUAUAGUAAGGAUAUGUAAUUAUCUUAUAAACAGAAGGUACUGACAUGAGGAUCACCCAUGUUUUAGUGUGGGCAUGUAGA
apparent Kd [1]: 56.9 nM | apparent Kd [2]: 60.1 nM

UAUAUAUAGUAAGGAUAUGUAAUUAUUUAAUAAACAGAAGGUACUGACAUGAGGAUCACCCAUGUUUUAGUGUGGGCAUGUAGA
apparent Kd [1]: 80.5 nM | apparent Kd [2]: 135 nM

UAUAUAUAGUAAGGAUAUGUAUAUAAUUUAUAAACAGAAGGUACUGACAUGAGGAUCACCCAUGUUUUAGUGUGGGCAUGUAGA
apparent Kd [1]: 72.8 nM | apparent Kd [2]: 141 nM

UAUAUAUAGUAAGGAUAUGUAUAUAUUCUAUAAACAGAAGGUACUGACAUGAGGAUCACCCAUGUUUUAGUGUGGGCAUGUAGA
apparent Kd [1]: 33.9 nM | apparent Kd [2]: 30.5 nM

UAUAUAUAGUAAGGAUAUGUAUAUAUUGUAUAAACAGAAGGUACUGACAUGAGGAUCACCCAUGUUUUAGUGUGGGCAUGUAGA
apparent Kd [1]: 76.5 nM | apparent Kd [2]: 121 nM

UAUAUAUAGUAAGGAUAUGUAUAUAUUUGAUAAACAGAAGGUACUGACAUGAGGAUCACCCAUGUUUUAGUGUGGGCAUGUAGA
apparent Kd [1]: 62.8 nM | apparent Kd [2]: 78.6 nM

UAUAUAUAGUAAGGAUAUGUAUAUAUUUUACAAACAGAAGGUACUGACAUGAGGAUCACCCAUGUUUUAGUGUGGGCAUGUAGA
apparent Kd [1]: 57.8 nM | apparent Kd [2]: 60 nM

UAUAUAUAGUAAGGAUAUGUAUAUGUUUUAUAAACAGAAGGUACUGACAUGAGGAUCACCCAUGUUUUAGUGUGGGCAUGUAGA
apparent Kd [1]: 58.4 nM | apparent Kd [2]: 92 nM

UAUAUAUAGUAAGGAUAUGUAUUAAUUUUAUCAACAGAAGGUACUGACAUGAGGAUCACCCAUGUUUUAGUGUGGGCAUGUAGA
apparent Kd [1]: 84 nM | apparent Kd [2]: 109 nM

UAUAUGUCAGGAUAUCGAUUGGAGCGGAAUUUAGCUUUGGUCGAGAAGGGACAUGAGGAUCACCCAUGUUCAAC
apparent Kd [1]: 19.8 nM | apparent Kd [2]: 37.8 nM

UAUAUGUCAGGAUAUCGAUUGGUACGGAAUUCGGUACUGGUUGAGAAGGGACAUGAGGAUCACCCAUGUUUUUC
apparent Kd [1]: 38.5 nM | apparent Kd [2]: 228 nM

UAUAUGUCAGGAUAUUAGUUGUGGACGAAUAAGACUUCUGCUGAGAAGGGACAUGAGGAUCACCCAUGUUCCUC
apparent Kd [1]: 15.8 nM | apparent Kd [2]: 19.4 nM

UAUAUUUAUGUAGGAUAUGGUAUAUAAAAUAUACCAGAAGGACAUGAGGAUCACCCAUGUAUGAAAUUCCAUAAUAACCGUGUA
apparent Kd [1]: 11.1 nM | apparent Kd [2]: 12.2 nM

UAUAUUUAUGUAGGAUAUGGUAUAUAAAAUAUACCAGAAGGACAUGAGGAUCACCCAUGUAUGAAAUUCCAUAAUAAGCGUGUA
apparent Kd [1]: 12.2 nM | apparent Kd [2]: 13.8 nM

UAUAUUUAUGUAGGAUAUGGUAUAUAAAAUAUACCAGAAGGACAUGAGGAUCACCCAUGUAUGAAAUUCCAUAAUUACCGUGUA
apparent Kd [1]: 9.98 nM | apparent Kd [2]: 11.3 nM

UAUCAAUUUAUGGGUUUAGAUUAUGAGGAUAUCAUUUUUUUAUACAUGAGGAUCACCCAUGUUACUGAGAAGGCAUAAUUAAUA
apparent Kd [3]: 17.4 nM | apparent Kd [4]: 6.21 nM

UAUCGUUCCGAGGAUAUGAGGCGACUGGCGCGAUCAGAAGGCGGAACAUGAGGAUCACCCAUGUUCCUUACCUU
apparent Kd [1]: 12.2 nM | apparent Kd [2]: 20.5 nM

UAUGCCUUUGUGAGGAUAUACUUUGUUUGGUCGUAGUAGAAGGCACAUGAGGAUCACCCAUGUAGAUUUUUGGU
apparent Kd [1]: 27.5 nM | apparent Kd [2]: 72.2 nM

UAUGUAUUCGUAGGAUAUCCGUUAAAACCAUGUGGAGAAGGACGAACAUGAGGAUCACCCAUGUAUCAUGGUGUAGACAAUUUU
apparent Kd [1]: 55.5 nM | apparent Kd [2]: 321 nM

UAUGUGUCAGGAUAUUAAUUAUUGGAGAAUGUGACGAUGAUUAAGAAGGGACAUGAGGAUCACCCAUGUUCAUC
apparent Kd [1]: 20.4 nM | apparent Kd [2]: 33.6 nM

UAUUAAUGCAAGGAUAUGCUUUUAAUUUUUUUUGCAGAAGGUGCAACAUGAGGAUCACCCAUGUUUCAGGGUAU
apparent Kd [1]: 42.1 nM | apparent Kd [2]: 57.6 nM

UAUUAGCUAGGAUAUACAUGAGGAUCACCCAUGUCACGGGUCCACUCGUCCUAUGCGUGUAGAAGGAGCGACCC
apparent Kd [1]: 20.6 nM | apparent Kd [2]: 22.4 nM

UAUUUAAGAGGAUAUACAUGAGGAUCACCCAUGUAUAUUAAUAUACAUGAUUUUUUAUGUAGAAGGCUUGGGUA
apparent Kd [1]: 25.5 nM | apparent Kd [2]: 58.4 nM

UAUUUACGAGGAUAUCGUUUUUUUCACAUGAGGAUCACCCAUGUUGUUUAUGUUGCGUUGCGAGAAGGCGUUUGUU
apparent Kd [1]: 31.1 nM | apparent Kd [2]: 23 nM

UAUUUAUAAUAUAUUAACAUGAGGAUCACCCAUGUCGCUAGACAGGAUAUAUUUUAUUUUUUUAAGUAGAAGGGUCAUAUAUUU
apparent Kd [3]: 68 nM | apparent Kd [4]: 85.9 nM

UCACACCACGUUAGGAUAUCGCUGGACAAAACUGGCGAGAAGGAACAUGAGGAUCACCCAUGUGACUUCAAGGU
apparent Kd [1]: 16.2 nM | apparent Kd [2]: 18.5 nM

UCACGGGUUUGAGGAUAUAUUAUUAUUAUUUAAAUAGAAGGCAAAGAAAUUGUUAUUUCACUAUACAUGAGGAUCACCCAUGUU
apparent Kd [1]: 25.4 nM | apparent Kd [2]: 23.4 nM

UCAGUAGAGUCAGGAUAUACGAAAGAAGAUCCUUACAUGAGGAUCACCCAUGUAGAAGGGACUCUACUGUAAGUCGGAAACGAC
apparent Kd [1]: 129 nM | apparent Kd [2]: 192 nM

UCAGUAGAGUCAGGAUAUACGUCCAAAUUUCCUCACAUGAGGAUCACCCAUGUAGAAGGGACUCUACUGUAAGUCGGAAACGAC
apparent Kd [1]: 7.42 nM | apparent Kd [2]: 31 nM

UCAGUAGAGUCAGGAUAUACGUUAAAAUUUCCUCACAUGAGGAUCACCCAUGUAGAAGGGACUCUACUGUAAGUCGGAAACGAC
apparent Kd [1]: 35.2 nM | apparent Kd [2]: 686 nM

UCAUAACAUGAGGAUCACCCAUGUCAGGAUAUGAUACUAUGUACUUCGGUACAUAGUAUCAGAAGGGACAUACU
apparent Kd [1]: 96.8 nM | apparent Kd [2]: 153 nM

UCAUAUAUACAAGGAUAUCAAUUAUAUACACAUCCUACAUGAGGAUCACCCAUGUUUUAUUUUUUUGAGAAGGUGUAUUGUCGG
apparent Kd [3]: 24.1 nM | apparent Kd [4]: 32.1 nM

UCAUUAUAAAUCCAUCAUAACUACAUGAGGAUCACCCAUGUGCAGGAUAUCGAUUUUUUAACUUUCGAGAAGGGCAAUUACAGA
apparent Kd [1]: 37.6 nM | apparent Kd [2]: 96.1 nM

UCAUUUAAUACAGGAUAUGUUAUUAUACAGUUGUUUGGUUAUUACAUUAUAACAGAAGGGUAGAACAUGAGGAUCACCCAUGUA
apparent Kd [3]: 179 nM | apparent Kd [4]: 79.4 nM

UCAUUUCAGAAAGGAUAUUAAUUCAUGACGAUACAUGAGGAUCACCCAUGUUAAGAAGGUUCUAAUACAAAUAAUGCAUUGUUC
apparent Kd [1]: 13.2 nM | apparent Kd [2]: 10.5 nM

UCCAGGCGAGGAUAUACUUAGAUUUUUUCGUUUAGUCUCGAACAUGAGGAUCACCCAUGUAGAAGGUGCUUCAC
apparent Kd [1]: 45.6 nM | apparent Kd [2]: 42 nM

UCCCGAAGGCGGGCCGACCAUACAUGAGGAUCACCCAUGUCGAGAAGGUGCUCACGGGUGGGUGGCAAGGAUAUCGGGUCGGAU
apparent Kd [3]: 93.8 nM | apparent Kd [4]: 42.3 nM

UCCGAUGUACAUGAGGAUCACCCAUGUCACAUGCCCGUGACACAGGAUAUCCAGGAUAGGCCAAAGGAGAAGGGUGAUCCGCGG
apparent Kd [3]: 64.3 nM | apparent Kd [4]: 94.5 nM

UCCUCACAUGAGGAUCACCCAUGUCAGGAUAUAGGAGAUGGCAGAAAUCCUGCCAUCGCUAGAAGGGACUGGCA
apparent Kd [1]: 43.8 nM | apparent Kd [2]: 154 nM

UCCUUUAAUACAGGAUAUGUUAUUAUACAGUUGUUUGCUUAUUACUUUAUAACAGAAGGGUAGAACAUGAGGAUCACCCAUGUA
apparent Kd [3]: 76 nM | apparent Kd [4]: 50 nM

UCGAAAAUACAAGGAUAUCAAUUGUAGCUAAAUUCAACAUGAGGAUCACCCAUGUAACUAUGGAGUGAGAAGGUGUAGUAAUUU
apparent Kd [3]: 113 nM | apparent Kd [4]: 450 nM

UCGACGAAAGUCGAACGAUGUAGCAGAAGGACAUGAGGAUCACCCAUGUCAGCUGUAACAGCCAUGUAGGAUAUGCUACAUCGG
apparent Kd [1]: 4.43 nM | apparent Kd [2]: 5.37 nM

UCGAGUCAUGAGAAGGACUGAUGUUACAUGAGGAUCACCCAUGUCAUGGGUAGGAUAUCAUUGACACGGCUGUACCUCUCUUAC
apparent Kd [3]: 196 nM | apparent Kd [4]: 47.7 nM

UCGAUCGGAGGAUAUGCUAAUGCAACUACUGCAGUUUCAAAACAUGAGGAUCACCCAUGUAGAAGGCCGAUAUA
apparent Kd [1]: 17 nM | apparent Kd [2]: 15.6 nM

UCGCCAGGUACAGGAUAUGUGGAUCAGUCAAGUAACUUGCUGAACAUGAGGAUCACCCAUGUAUCACAGAAGGGUGCCUCAAAA
apparent Kd [3]: 199 nM | apparent Kd [4]: 10.8 nM

UCGCUGCGAGGAUAUACAUGAGGAUCACCCAUGUACGGGUCCGGGUUUUCGUCCAUUAGUAGAAGGCGCAGUGA
apparent Kd [1]: 156 nM | apparent Kd [2]: 60.6 nM

UCGCUGCGAGGAUAUACAUGAGGAUCACCCAUGUGCGGGUCCGGGUCUUCGUCCAUUAGUAGAAGGCGCAGUGA
apparent Kd [1]: 122 nM | apparent Kd [2]: 212 nM

UCGGCGCGAGGAUAUACGUUUGCUUUUUUGGGUCGUUGCGUACAUGAGGAUCACCCAUGUAGAAGGCGCGCCGC
apparent Kd [1]: 27.4 nM | apparent Kd [2]: 187 nM

UCGGCGCGAGGAUAUACGUUUGCUUUUUUUUGUCGUUGCGUACAUGAGGAUCACCCAUGUAGAAGGCGCGCCGC
apparent Kd [1]: 16.7 nM | apparent Kd [2]: 31 nM

UCGGCGCGAGGAUAUACGUUUGCUUUUUUUUGUUUUUGUGUACAUGAGGAUCACCCAUGUAGAAGGCGCGCCGC
apparent Kd [1]: 18.1 nM | apparent Kd [2]: 24.9 nM

UCGGCGCGAGGAUAUGCGGUUCCUCCCUAGGGCCGGAGCGUACAUGAGGAUCACCCAUGUAGAAGGCGCGCCGC
apparent Kd [1]: 12.3 nM | apparent Kd [2]: 15 nM

UCGGCGCGAGGAUAUGCGGUUCCUUCUUCGGGCCGGAGCGUACAUGAGGAUCACCCAUGUAGAAGGCGCGCCGC
apparent Kd [1]: 13.6 nM | apparent Kd [2]: 15.3 nM
